# Active and inactive are the calls of the source. The calls are words filed in the database; no cut-off is given here.
# Columns and labels:
# [1] = tested on: Human immunodeficiency virus 1; assay: (§1) Inhibition of HIV-1 nucleocapsid protein (12 to 55 residues) assessed a sreduction in TAR29/cTAR29 duplex formation preincubated for 15 mins followed by TAR29/cTAR29 addition and measured after 15 mins by nucleocapsid annealing mediated electrophoresis assay
# Summary of the method: (§2)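 TAR29 and cTAR29 hairpins folded separately (95°C 5 min, slow cooling) in Tris 25 mM, NaCl 30 mM, Mg(ClO4)2 0.2 mM, pH 7.5. NC(12–55, LAI strain; final 8 μM) preincubated with compound (DMSO ≤2%) 15 min at room temperature. Then 1 μM each hairpin added, 15 min at room temperature. Stopped with SDS/EDTA loading buffer; duplex resolved on native 12% PAGE. IC50 from Hill fit, triplicates.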
# [2] = as §1; parameters: species or system Human immunodeficiency virus 1; summary of the method: as §2
# [3] = tested on: Human immunodeficiency virus 1; assay: Binding affinity to HIV-1 nucleocapsid protein (1 to 55 residues) at 5 uM incubated for 30 mins by ESI-MS method
# [4] = tested on: Human immunodeficiency virus 1; assay: Binding affinity to HIV-1 nucleocapsid protein (1 to 55 residues) assessed as fractional protein occupancy ratio at 5 uM incubated for 30 mins by ESI-MS method
# [5] = Inhibition of HIV-1 nucleocapsid protein (11 to 55 residues) chaperone activity assessed as reduction in nucleocapsid-induced Alexa488-labeled TAR55AD nucleic acid destabilization using Dabcyl as quencher by spectrofluorimetry based nucleic acid destabilization assay; parameters: species or system Human immunodeficiency virus 1
# Summary of the method: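 Preformed complex of 100 nM cTAR55 (5'-Alexa488, 3'-Dabcyl) and 1000 nM NC(11–55, MAL strain, Zn-loaded) in Tris 25 mM, NaCl 30 mM, MgCl2 0.2 mM, pH 7.5. Compound titrated in (25–500 μM); emission spectra taken at 480 nm excitation, 20°C. Inhibition calculated relative to cTAR alone and cTAR+NC, corrected for dilution and compound fluorescence. IC50 from Hill dose-response fit, triplicates.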
# [6] = tested on: Human immunodeficiency virus 1; assay: Inhibition of HIV-1 nucleocapsid protein (11 to 55 residues) assessed as reduction in dTAR55/cTAR55AD nucleic acid annealing at 200 uM by Alexa488 dye-based fluorimetric analysis
# Summary of the method: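 Pseudo-first-order annealing: 10 nM cTAR55 (5'-Alexa488, 3'-Dabcyl) and 100 nM dTAR55, each premixed with 8-fold NC(11–55, MAL strain, Zn-loaded). Buffer was Tris 25 mM, NaCl 30 mM, MgCl2 0.2 mM, pH 7.5, with 1% DMSO. Compound added to the dTAR55/NC mix. Fluorescence read at 480/519 nm, 20°C; rate constant from mono-exponential fit.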
# [7] = tested on: Human immunodeficiency virus 1; assay: Antiviral activity against HIV1 NL4-3 infected in human TZM-bl cells measured after 2 days by luciferase reporter gene based monocycle infection assay; assay type: functional, organism-based; settings: Human immunodeficiency virus 1, NL4-3, TZM-bl, 48 h
# Summary of the method: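 TZM-bl cells (30,000/well) were infected with an NL4-3 stock in the presence of serial five-fold compound dilutions from 5 nM to 400 μM. Plates were held at 37°C, 5% CO2, for two days. Cells were then lysed and luciferase was read as RLU. IC50 was fitted from per-well RLU with a 95% confidence interval.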
# [8] = tested on: Human immunodeficiency virus 1; assay: Antiviral activity against HIV1 NL4-3 infected in human MT2 cells incubated for 72 hrs followed by reinfection in human TZM-bl cells measured after 48 hrs by luciferase reporter gene based bicycle infection assay; assay type: functional, organism-based; settings: Human immunodeficiency virus 1, NL4-3
# Summary of the method: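 This is a two-cycle format. MT-2 cells (50,000/well) were infected with NL4-3 alongside five-fold compound dilutions (5 nM–400 μM) and kept 72 h at 37°C, 5% CO2. Supernatant carrying first-round virus then infected TZM-bl cells (30,000/well) for 48 h under the same conditions. Luciferase RLU gave the IC50 with a 95% confidence interval.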
# [9] = tested on: TZM; assay: Cytotoxicity against human TZM-bl cells after 48 hrs by CellTiter-Glo reagent-based assay; assay type: cell-based
# Summary of the method: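 Viability was measured by CellTiter-Glo ATP luminescence. TZM-bl cells (15,000/well) were incubated 48 h at 37°C, 5% CO2, with serial two-fold compound dilutions from 3.1 to 400 μM. Medium was then replaced by reagent, shaken 10 min, and luminescence read. TD50 was derived from RLU normalised to untreated cells (100% viability), with a 95% confidence interval.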
# [10] = Selectivity index, ratio of IC50 for human TZM-bl cells to IC50 for HIV1 NL4-3 infected in human TZM-bl cells; assay type: toxicity, cell-based; settings: uninfected versus infected with HIV1 NL4-3, read-out: Ratio IC50
# Summary of the method: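 Selectivity index from TD50 in TZM-bl cells and IC50 from the MonoCycle assay. […] MonoCycle IC50: 30,000 TZM-bl cells/well infected with NL4-3 with five-fold dilutions 5 nM–400 μM; luciferase RLU read after two days.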
# [11] = Selectivity index, ratio of IC50 for human MT2 cells to IC50 for HIV1 NL4-3 infected in human MT2 cells; assay type: toxicity, cell-based; settings: uninfected versus infected with HIV1 NL4-3, read-out: Ratio IC50
# Summary of the method: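 Selectivity index from TD50 in MT-2 cells and IC50 from the BiCycle assay. […] BiCycle IC50: MT-2 cells infected with NL4-3 with compound for 72 h; supernatant then transferred to TZM-bl cells, luciferase read after 48 h.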
# [12] = tested on: MT2; assay: Cytotoxicity against human MT2 cells after 72 hrs by CellTiter-Glo reagent-based assay; settings: MT2, 72 h
smiles,measurement,setting,value
COc1ccc(O)c(C(=O)c2cnc3[nH]c(=O)[nH]c(=O)c3c2)c1,inhibition,[1],inactive
COc1ccc(C(C)(C)C)cc1NS(=O)(=O)c1ccc2[nH]c(=O)[nH]c2c1,IC50,[2],Not Active
N#Cc1cnc(SCc2cccc(C(N)=O)c2)nc1N,inhibition,[1],inactive
Cc1cc(CCCNc2nnnn2-c2ccccc2)n[nH]1,inhibition,[1],inactive
COc1cccc(-n2c(CCn3cccn3)n[nH]c2=O)c1,inhibition,[1],inactive
Cc1ccc(NC(=O)CCn2c(=O)[nH]c3cc(S(=O)(=O)N4CCCC4)ccc32)cc1,IC50,[2],Not Active
COc1ccc2[nH]c(C(N)=O)cc2c1,inhibition,[1],inactive
Cc1ccc(NS(=O)(=O)c2ccc3oc(=O)[nH]c3c2)c(C)c1,Activity,[3],Active
same,Ratio,[4],0.06
O=c1[nH]c2ccc(S(=O)(=O)Nc3ccc(S(=O)(=O)NCC(F)(F)F)cc3)cc2o1,IC50,[2],Not Active
O=C(CCC1NC(=O)c2ccccc21)Nc1nc[nH]n1 (configuration not stated),inhibition,[1],inactive
CC(CCc1ccccc1)NC(=O)c1ccc[nH]c1=O (configuration not stated),inhibition,[1],inactive
COc1cccc(CNn2cnnc2S)c1OCc1ccccc1,inhibition,[1],inactive
Cc1cc(C)n(CCOC(=O)c2ccc(N3CCNC3=O)cc2)n1,inhibition,[1],inactive
NC(=O)c1ccc(CNC(=O)Cn2ccc(=O)[nH]c2=O)cc1,inhibition,[1],inactive
O=c1[nH]c2ccc(S(=O)(=O)Nc3cc(C(F)(F)F)ccc3Cl)cc2o1,IC50,[2]; read-out: IC50,179 µM
same,Activity,[3],Active
NC(=O)c1ccn(COc2ccccc2F)n1,inhibition,[1],inactive
CS(=O)(=O)N1CCc2cc(NS(=O)(=O)c3ccc4[nH]c(=O)oc4c3)ccc21,IC50,[2],Not Active
Cc1nc(CN(C)S(=O)(=O)c2cc3[nH]c(=O)[nH]c3cc2Br)no1,IC50,[2],Not Active
c1ccc(-c2ccnc3[nH]ccc23)c(OCCn2ccnc2)c1,inhibition,[1],inactive
O=C(CSc1ccccn1)c1ccc(O)c(O)c1,inhibition,[1],inactive
CSCCC(NS(=O)(=O)c1ccc2[nH]c(=O)oc2c1)C(=O)O (configuration not stated),IC50,[2],Not Active
O=C(O)CCC1NC(=O)N(Cc2ccccc2)C1=O (configuration not stated),inhibition,[1],inactive
Cc1ccc(-c2nn(CCC(=O)O)cc2/C=C2\SC(=N)NC2=O)cc1,inhibition,[1],inactive
N=C(N)NS(=O)(=O)c1ccc2[nH]c(=O)oc2c1,IC50,[2]; read-out: IC50,203 µM
COc1ccccc1NC(=O)CCNS(=O)(=O)c1ccc2nc(O)oc2c1,IC50,[2],Not Active
COc1ccccc1-c1nccn1CCc1n[nH]c(=O)[nH]1,inhibition,[1],inactive
Cc1nc2c(c(=O)[nH]1)CCN(S(=O)(=O)c1cccc3nsnc13)C2,inhibition,[1],inactive
N#Cc1ccc(CSc2nc3[nH]ncc3c(=O)[nH]2)cc1,inhibition,[1],inactive
O=C(CO)N1CCCC(c2[nH]ncc2Cc2ccccc2)C1 (configuration not stated),inhibition,[1],inactive
O=c1[nH]c2cc(S(=O)(=O)Nc3ccc4[nH]ncc4c3)ccc2o1,IC50,[2]; read-out: IC50,20 µM
same,IC50,[5],210 µM
same,inhibition,[6],40%
same,IC50,[7],30.6 µM
same,IC50,[8],36.4 µM
same,TD50,[9],155 µM
same,selectivity ratio,[10],5.1
same,selectivity ratio,[11],3.8
same,IC50,[12],140 µM
same,Activity,[3],Active
same,Ratio,[4],0.16
O=C(COc1cccc(Cl)c1Cl)N1CCNC1=O,inhibition,[1],inactive
Cc1cc2[nH]c(=O)oc2cc1S(=O)(=O)NN1CCc2c(nc[nH]c2=O)C1,IC50,[2]; read-out: IC50,170 µM
same,Activity,[3],Active
O=C1CN(C(=O)Cc2n[nH]c(=O)c3ccccc23)CCN1,inhibition,[1],inactive
CC(=O)c1sc(NS(=O)(=O)c2ccc3[nH]c(=O)[nH]c3c2)nc1C,IC50,[2],Not Active
Nc1cccc(C(=O)NCCCC(=O)O)c1,inhibition,[1],inactive
O=c1[nH]c2ccc(S(=O)(=O)Nc3cc(-c4ccccc4)no3)cc2[nH]1,IC50,[2],Not Active
O=c1[nH]c2ccc(S(=O)(=O)Nn3cnnc3)cc2o1,IC50,[2],Not Active
O=C(O)c1ccc2c(c1)CCN2S(=O)(=O)c1ccc2[nH]c(=O)oc2c1,IC50,[2]; read-out: IC50,163 µM
same,Activity,[3],Active
O=C(Cn1[nH]cc2c(=O)ncnc1-2)NC1(c2ccccc2)CCC1,inhibition,[1],inactive
N=C(N)c1ccc(N2CCCCC2)cc1,inhibition,[1],inactive
O=C(O)CNS(=O)(=O)c1ccc2[nH]c(=O)oc2c1,IC50,[2],Not Active
O=C1N=NC(=S)N1c1ccc(Cl)c(Cl)c1,inhibition,[1],Active
Cc1nc[nH]c1-c1nccn1CCCc1ccccc1,inhibition,[1],inactive
Cc1cc(COc2ccc(Cl)cc2C(N)=O)no1,inhibition,[1],inactive
O=c1cc(Cc2nnc(S)n2-c2ccc(Cl)cc2)[nH]c(=O)[nH]1,inhibition,[1],Active
O=c1[nH]c2ccc(S(=O)(=O)O)cc2[nH]1,IC50,[2],Not Active
O=C(O)c1ccc(NS(=O)(=O)c2ccc3[nH]c(=O)[nH]c3c2)cc1O,IC50,[2],Not Active
O=C(O)C1CCN(c2ncnc3nc[nH]c23)CC1,inhibition,[1],inactive
